Source: ChEMBL document CHEMBL5303300, “EUbOPEN Chemogenomics Library - Multiplex” (2023)
Where “and” joins values, the source holds several entries; their conditions need not be identical. Equal values may be shown once.

Tested on: U2OS
Assay: Multiplex assay against U2OS
Type: toxicity, cell-based
Conditions: human, number of replicates 2
Procedure, shortened: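 With compound added, live cells were imaged on a CQ1 microscope at 37°C and 5% CO2; staining with Hoechst33342, BioTracker Green Microtubule Cytoskeleton Dye, MitoTracker Red and Annexin V Alexa Fluor 680 had been done at seeding. The CellPathfinder machine-learning gating scheme split cells into Hoechst high-intensity objects or normal cells, normal cells into healthy, pyknosed or fragmented nuclei, and pyknosed cells into mitotic or apoptotic. The tubulin, mitochondrial-mass and membrane-permeability phenotypes are per cents of healthy-nucleus cells.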

[1] = 12 h, 1 µM, compound concentration 1 uM
[2] = 12 h, 10 µM, compound concentration 10 uM
[3] = 24 h, 1 µM, compound concentration 1 uM
[4] = 24 h, 10 µM, compound concentration 10 uM
[5] = 48 h, 1 µM, compound concentration 1 uM
[6] = 48 h, 10 µM, compound concentration 10 uM

## NCC1CCC(CNc2nc(NCc3ccccc3OC(F)(F)F)ncc2[N+](=O)[O-])CC1 (stereo unspecified)
[1]
  Population Apoptotic (%): 50% and 43%
  Population Fragmented Nuclei (%): 5% and 1%
  Population Healthy Nuclei (%): 74% and 87%
  Population Hoechst High Intensity Objects (%): 0%
  Population Membrane Permeable-Phenotype (%): 7%
  Population Mitochondria Different-Phenotype (%): 7% and 18%
  Population Mitotic Cells (%): 50% and 56%
  Population Normal (%): 100% and 99%
  Population Pyknosed Nuclei (%): 19% and 11%
  Population Tubulin-Different-Phenotype (%): 31% and 29%
[2]
  Population Apoptotic (%): 68% and 67%
  Population Fragmented Nuclei (%): 24% and 19%
  Population Healthy Nuclei (%): 36% and 61%
  Population Hoechst High Intensity Objects (%): 0%
  Population Membrane Permeable-Phenotype (%): 53% and 34%
  Population Mitochondria Different-Phenotype (%): 73% and 64%
  Population Mitotic Cells (%): 31% and 32%
  Population Normal (%): 100%
  Population Pyknosed Nuclei (%): 39% and 19%
  Population Tubulin-Different-Phenotype (%): 93% and 76%
[3]
  Population Apoptotic (%): 60%
  Population Fragmented Nuclei (%): 1% and 0%
  Population Healthy Nuclei (%): 81% and 85%
  Population Hoechst High Intensity Objects (%): 0%
  Population Membrane Permeable-Phenotype (%): 4% and 5%
  Population Mitochondria Different-Phenotype (%): 0% and 22%
  Population Mitotic Cells (%): 40% and 39%
  Population Normal (%): 100%
  Population Pyknosed Nuclei (%): 16% and 13%
  Population Tubulin-Different-Phenotype (%): 20% and 30%
[4]
  Population Apoptotic (%): 100% and 80%
  Population Fragmented Nuclei (%): 28% and 21%
  Population Healthy Nuclei (%): 31% and 59%
  Population Hoechst High Intensity Objects (%): 0%
  Population Membrane Permeable-Phenotype (%): 63% and 43%
  Population Mitochondria Different-Phenotype (%): 36% and 55%
  Population Mitotic Cells (%): 0% and 19%
  Population Normal (%): 100%
  Population Pyknosed Nuclei (%): 40% and 19%
  Population Tubulin-Different-Phenotype (%): 90% and 81%
[5]
  Population Apoptotic (%): 76% and 78%
  Population Fragmented Nuclei (%): 6% and 1%
  Population Healthy Nuclei (%): 71% and 88%
  Population Hoechst High Intensity Objects (%): 0%
  Population Membrane Permeable-Phenotype (%): 7% and 2%
  Population Mitochondria Different-Phenotype (%): 3% and 10%
  Population Mitotic Cells (%): 23% and 21%
  Population Normal (%): 100%
  Population Pyknosed Nuclei (%): 21% and 9%
  Population Tubulin-Different-Phenotype (%): 19% and 34%
[6]
  Population Apoptotic (%): 100% and 91%
  Population Fragmented Nuclei (%): 24% and 21%
  Population Healthy Nuclei (%): 24% and 54%
  Population Hoechst High Intensity Objects (%): 0%
  Population Membrane Permeable-Phenotype (%): 100% and 72%
  Population Mitochondria Different-Phenotype (%): 75% and 46%
  Population Mitotic Cells (%): 0% and 8%
  Population Normal (%): 100%
  Population Pyknosed Nuclei (%): 51% and 23%
  Population Tubulin-Different-Phenotype (%): 100% and 86%

## CCCCOc1c(C(=O)c2c(F)cc(C)cc2F)c[nH]c2nncc1-2
[1]
  Population Apoptotic (%): 54% and 60%
  Population Healthy Nuclei (%): 52% and 86%
  Population Hoechst High Intensity Objects (%): 0%
  Population Membrane Permeable-Phenotype (%): 0% and 3%
  Population Mitochondria Different-Phenotype (%): 0% and 1%
  Population Mitotic Cells (%): 45% and 40%
  Population Normal (%): 100%
  Population Pyknosed Nuclei (%): 20% and 9%
  Population Tubulin-Different-Phenotype (%): 89% and 86%
[2]
  Population Apoptotic (%): 42% and 84%
  Population Fragmented Nuclei (%): 19% and 8%
  Population Healthy Nuclei (%): 29% and 79%
  Population Hoechst High Intensity Objects (%): 0%
  Population Membrane Permeable-Phenotype (%): 2% and 1%
  Population Mitochondria Different-Phenotype (%): 0%
  Population Normal (%): 100%
  Population Tubulin-Different-Phenotype (%): 73% and 91%
  Total Cell Count: 143 and 207
[3]
  Population Apoptotic (%): 46% and 62%
  Population Fragmented Nuclei (%): 10% and 5%
  Population Healthy Nuclei (%): 52% and 82%
  Population Hoechst High Intensity Objects (%): 0%
  Population Membrane Permeable-Phenotype (%): 0% and 1%
  Population Mitochondria Different-Phenotype (%): 0%
  Population Mitotic Cells (%): 53% and 37%
  Population Normal (%): 100%
  Population Tubulin-Different-Phenotype (%): 76% and 79%
[4]
  Population Apoptotic (%): 41% and 66%
  Population Hoechst High Intensity Objects (%): 1% and 0%
  Population Membrane Permeable-Phenotype (%): 6% and 2%
  Population Mitochondria Different-Phenotype (%): 0%
  Population Mitotic Cells (%): 58% and 33%
  Population Normal (%): 98% and 100%
  Population Tubulin-Different-Phenotype (%): 81% and 86%
  Total Cell Count: 187 and 205
[5]
  Population Apoptotic (%): 37% and 67%
  Population Fragmented Nuclei (%): 5% and 4%
  Population Healthy Nuclei (%): 71% and 88%
  Population Hoechst High Intensity Objects (%): 0%
  Population Membrane Permeable-Phenotype (%): 4% and 2%
  Population Mitochondria Different-Phenotype (%): 4% and 1%
  Population Mitotic Cells (%): 62% and 32%
  Population Normal (%): 100% and 99%
  Population Tubulin-Different-Phenotype (%): 77% and 74%
[6]
  Population Apoptotic (%): 35% and 75%
  Population Hoechst High Intensity Objects (%): 0%
  Population Membrane Permeable-Phenotype (%): 7% and 4%
  Population Mitochondria Different-Phenotype (%): 0%
  Population Mitotic Cells (%): 64% and 24%
  Population Normal (%): 100%
  Population Tubulin-Different-Phenotype (%): 73% and 77%
  Total Cell Count: 291 and 241

## CCn1ccc(Nc2ncc3c(n2)-c2c(nn(C)c2-c2ccc(-c4cnn(C)c4)cc2Cl)CC3)n1
[1]
  Population Apoptotic (%): 62% and 57%
  Population Fragmented Nuclei (%): 5% and 15%
  Population Healthy Nuclei (%): 83% and 63%
  Population Hoechst High Intensity Objects (%): 0%
  Population Mitochondria Different-Phenotype (%): 1% and 9%
  Population Mitotic Cells (%): 37% and 42%
  Population Normal (%): 100%
  Population Pyknosed Nuclei (%): 11% and 21%
  Population Tubulin-Different-Phenotype (%): 78% and 47%
[2]
  Population Apoptotic (%): 62% and 66%
  Population Fragmented Nuclei (%): 3% and 4%
  Population Healthy Nuclei (%): 71% and 83%
  Population Hoechst High Intensity Objects (%): 0%
  Population Membrane Permeable-Phenotype (%): 13% and 4%
  Population Mitochondria Different-Phenotype (%): 8% and 4%
  Population Mitotic Cells (%): 37% and 33%
  Population Normal (%): 100%
  Population Pyknosed Nuclei (%): 25% and 11%
  Population Tubulin-Different-Phenotype (%): 39% and 29%
[3]
  Population Apoptotic (%): 70% and 62%
  Population Healthy Nuclei (%): 85% and 64%
  Population Hoechst High Intensity Objects (%): 0%
  Population Mitochondria Different-Phenotype (%): 1% and 6%
  Population Mitotic Cells (%): 29% and 37%
  Population Normal (%): 99% and 100%
  Population Pyknosed Nuclei (%): 9% and 17%
  Population Tubulin-Different-Phenotype (%): 76% and 37%
[4]
  Population Apoptotic (%): 83% and 63%
  Population Fragmented Nuclei (%): 8% and 5%
  Population Healthy Nuclei (%): 75% and 82%
  Population Hoechst High Intensity Objects (%): 0%
  Population Membrane Permeable-Phenotype (%): 7% and 2%
  Population Mitochondria Different-Phenotype (%): 18% and 6%
  Population Mitotic Cells (%): 16% and 36%
  Population Normal (%): 100%
  Population Pyknosed Nuclei (%): 16% and 11%
  Population Tubulin-Different-Phenotype (%): 44% and 29%
[5]
  Population Apoptotic (%): 63% and 100%
  Population Healthy Nuclei (%): 89% and 77%
  Population Hoechst High Intensity Objects (%): 0%
  Population Membrane Permeable-Phenotype (%): 1% and 8%
  Population Mitochondria Different-Phenotype (%): 0% and 4%
  Population Normal (%): 100%
  Population Pyknosed Nuclei (%): 7% and 9%
  Population Tubulin-Different-Phenotype (%): 81% and 40%
[6]
  Population Apoptotic (%): 68% and 75%
  Population Fragmented Nuclei (%): 8% and 3%
  Population Healthy Nuclei (%): 55% and 80%
  Population Hoechst High Intensity Objects (%): 0%
  Population Membrane Permeable-Phenotype (%): 4% and 3%
  Population Mitochondria Different-Phenotype (%): 12% and 4%
  Population Mitotic Cells (%): 31% and 25%
  Population Normal (%): 100% and 99%
  Population Pyknosed Nuclei (%): 35% and 16%
  Population Tubulin-Different-Phenotype (%): 44% and 35%

## COCCN1CCN(CCn2ccc(Nc3ncc4c(n3)-c3c(nn(C)c3-c3ccccc3)C[C@H]4C)n2)CC1
[1]
  Population Apoptotic (%): 40% and 50%
  Population Healthy Nuclei (%): 84% and 72%
  Population Hoechst High Intensity Objects (%): 0%
  Population Membrane Permeable-Phenotype (%): 1% and 5%
  Population Mitochondria Different-Phenotype (%): 0%
  Population Mitotic Cells (%): 59% and 50%
  Population Normal (%): 100%
  Population Pyknosed Nuclei (%): 11% and 7%
  Population Tubulin-Different-Phenotype (%): 82% and 40%
[2]
  Population Apoptotic (%): 46% and 63%
  Population Fragmented Nuclei (%): 8% and 4%
  Population Healthy Nuclei (%): 61% and 79%
  Population Hoechst High Intensity Objects (%): 0%
  Population Membrane Permeable-Phenotype (%): 6% and 7%
  Population Mitochondria Different-Phenotype (%): 6% and 8%
  Population Mitotic Cells (%): 53% and 36%
  Population Normal (%): 100% and 99%
  Population Pyknosed Nuclei (%): 30% and 16%
  Population Tubulin-Different-Phenotype (%): 20% and 35%
[3]
  Population Apoptotic (%): 58% and 83%
  Population Fragmented Nuclei (%): 2% and 10%
  Population Healthy Nuclei (%): 86% and 81%
  Population Hoechst High Intensity Objects (%): 0%
  Population Membrane Permeable-Phenotype (%): 0% and 7%
  Population Mitochondria Different-Phenotype (%): 0% and 1%
  Population Mitotic Cells (%): 41% and 16%
  Population Normal (%): 100%
  Population Pyknosed Nuclei (%): 11% and 8%
  Population Tubulin-Different-Phenotype (%): 83% and 47%
[4]
  Population Apoptotic (%): 86% and 70%
  Population Fragmented Nuclei (%): 12% and 4%
  Population Healthy Nuclei (%): 63% and 78%
  Population Hoechst High Intensity Objects (%): 0%
  Population Membrane Permeable-Phenotype (%): 5% and 4%
  Population Mitochondria Different-Phenotype (%): 5% and 12%
  Population Mitotic Cells (%): 13% and 29%
  Population Normal (%): 100%
  Population Pyknosed Nuclei (%): 23% and 16%
  Population Tubulin-Different-Phenotype (%): 40% and 37%
[5]
  Population Apoptotic (%): 58% and 45%
  Population Fragmented Nuclei (%): 10% and 1%
  Population Healthy Nuclei (%): 68% and 89%
  Population Hoechst High Intensity Objects (%): 0%
  Population Membrane Permeable-Phenotype (%): 9% and 1%
  Population Mitochondria Different-Phenotype (%): 0%
  Population Mitotic Cells (%): 41% and 54%
  Population Normal (%): 100%
  Population Pyknosed Nuclei (%): 21% and 8%
  Population Tubulin-Different-Phenotype (%): 54% and 80%
[6]
  Population Apoptotic (%): 88% and 91%
  Population Fragmented Nuclei (%): 12% and 6%
  Population Healthy Nuclei (%): 70% and 78%
  Population Hoechst High Intensity Objects (%): 0%
  Population Membrane Permeable-Phenotype (%): 10%
  Population Mitochondria Different-Phenotype (%): 2% and 9%
  Population Mitotic Cells (%): 11% and 8%
  Population Normal (%): 100% and 99%
  Population Pyknosed Nuclei (%): 16% and 14%
  Population Tubulin-Different-Phenotype (%): 38% and 34%
